The source made the active and inactive calls. No cut-off for these calls is given here.

Among the data in ChEMBL document CHEMBL1149859, “Proteasome inhibition by peptide-semicarbazones” (Bioorg Med Chem, 2008) are IC50, Activity and EC50 values, retold here.

One assay relates to PBMC. Nature of the assay: Antiproliferative activity against human peripheral blood mononuclear cells after 48 hrs by ELISA. It counts as cell-based. The procedure, abridged: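 Human PBMC isolated by density gradient, 100,000–200,000 cells/well in RPMI 1640 with 10% heat-inactivated FBS. Stimulated with 20 µg/ml PHA-L and exposed to compound at 0.4–50 µM for 48 h at 37 °C, 5% CO2. BrdU (10 µM) added for a further 4 h. Cells fixed and DNA denatured; incorporated BrdU detected with anti-BrdU-POD.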

A further assay concerns A549. Nature of the assay: Inhibition of TNF-alpha-induced NF-kappaB transcriptional activation in human A549 cells by SEAP reporter gene assay. It counts as functional, cell-based. The procedure, abridged:
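A549 cells stably transfected with a pNF-κB-SEAP reporter, seeded at 2 × 10^4/well and attached overnight. Preincubated 5 h with compound at 100, 30, 10, 3, 1, 0.3, 0.1 and 0 µM, then stimulated with 10 ng/ml TNF-α for 22 h. Supernatant SEAP read by chemiluminescence; viability checked in parallel with CellTiter-Blue.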
(Reporter assays use an easily measured gene product as a stand-in for the process of interest.)

A short description of assay [1]: Inhibition of human 20S proteasome by fluorescence spectroscopy. The procedure, abridged: (§1)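 20S proteasome (1.3 µg) activated in 25 mM Hepes pH 7.5, 0.5 mM EDTA, 0.033% SDS for 10 min at room temperature. Added to compound in DMSO with 75 µM Suc-LLVY-AMC. AMC release followed 20 min at 30 °C (ex 360, em 465 nm) as RFU/min. IC50 from eight concentrations, triplicates on one day.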

Assay [2] can be described thus: Inhibition of chymotrypsin-like site of human 20S proteasome. An outline of the steps: as §1
Assay [3] in a line: Inhibition of peptidylglutamyl peptide hydrolyzing site of human 20S proteasome. An outline of the steps:
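Peptidylglutamyl-peptide hydrolysing activity of SDS-activated 20S proteasome (1.3 µg; 25 mM Hepes pH 7.5, 0.5 mM EDTA, 0.033% SDS, 10 min preincubation at room temperature). Substrate was 75 µM Z-LLE-βNA with compound in DMSO. Fluorescence followed 20 min at 30 °C as RFU/min. IC50 from eight concentrations, triplicates on one day.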

`O=C1CN(/N=C/[C@H](Cc2ccccc2)NC(=O)[C@H](Cc2c[nH]c3ccccc23)NC(=O)[C@H](Cc2c[nH]c3ccccc23)NC(=O)CCCCC2SCC3NC(=O)NC32)C(=O)N1` (stereo partly drawn): the values for the IC50 (in the assay on PBMC; in assay [1]) were 29000 nM and 100 nM, respectively. Moreover, in the assay on A549, the outcome was inactive.

Consider `NC(=O)N/N=C/[C@H](Cc1ccccc1)NC(=O)[C@H](Cc1c[nH]c2ccccc12)NC(=O)[C@H](Cc1c[nH]c2ccccc12)NC(=O)OCc1ccccc1`, for which the EC50 (commonly the concentration giving half of the maximal effect) with A549 amounted to 5800 nM. In addition, the midpoint of inhibition in assay [1], the IC50, lay at 200 nM.

Consider `O=C1CN(/N=C/[C@H](Cc2ccccc2)NC(=O)[C@H](Cc2c[nH]c3ccccc23)NC(=O)[C@H](Cc2c[nH]c3ccccc23)NC(=O)OCc2ccccc2)C(=O)N1`, for which the IC50 (commonly the point on the concentration scale where inhibition reaches its midpoint) in the assay with PBMC amounted to 700 nM; in assay [2] it was 200 nM; in assay [3] it was 1200 nM; in assay [1], 200 nM. The midpoint of the response in the assay on A549, the EC50, lay at 400 nM.

With `O=C1CN(/N=C/[C@H](Cc2c[nH]c3ccccc23)NC(=O)[C@H](Cc2c[nH]c3ccccc23)NC(=O)[C@H](Cc2c[nH]c3ccccc23)NC(=O)OCc2ccccc2)C(=O)N1`, the concentration giving a half-maximal response (EC50) in the assay on A549 worked out at 3000 nM. Also, the concentration for half-maximal inhibition (IC50) in assay [1] amounted to 1100 nM.

Take `O=C1CN(/N=C/[C@@H](Cc2ccccc2)NC(=O)[C@H](Cc2c[nH]c3ccccc23)NC(=O)[C@H](Cc2c[nH]c3ccccc23)NC(=O)OCc2ccccc2)C(=O)N1`: in the assay with A549, a half-maximal effect (EC50) was put at 800 nM. For the same compound, the IC50 in assay [1] is 400 nM.

As to `O=C1CN(/N=C/[C@H](Cc2ccccc2)NC(=O)[C@H](Cc2c[nH]c3ccccc23)NC(=O)[C@H](Cc2c[nH]c3ccccc23)NC(=O)CCc2ccc(O)cc2)C(=O)N1`, the concentration giving a half-maximal response (EC50) with A549 amounted to 8700 nM. In assay [1], inhibition was half-maximal at 100 nM (IC50).

Turning to `NC(=O)N/N=C/[C@H](Cc1c[nH]c2ccccc12)NC(=O)[C@H](Cc1c[nH]c2ccccc12)NC(=O)[C@H](Cc1c[nH]c2ccccc12)NC(=O)OCc1ccccc1`, the IC50 in the assay on PBMC worked out at 1400 nM; in assay [2], 100 nM; in assay [3], 3700 nM; in assay [1], 100 nM. Moreover, in the assay on A549, the EC50 was 1800 nM.

`O=C1CN(/N=C/[C@H](Cc2ccccc2)NC(=O)[C@H](Cc2c[nH]c3ccccc23)NC(=O)[C@H](Cc2c[nH]c3ccccc23)NC(=O)OCc2ccncc2)C(=O)N1`: in the assay with A549, the concentration giving a half-maximal response (EC50) is 4900 nM. The compound further displayed a half-maximal inhibitory concentration (IC50) in assay [1] of 1600 nM.
